Data on two molecules can be found in ChEMBL document CHEMBL1143246, “Design and synthesis of bicyclic pyrimidinones as potent and orally bioavailable HIV-1 integrase inhibitors” (J Med Chem, 2008).

For data set [1], the system named is Human immunodeficiency virus 1. Kind of data set: Antiviral activity against HIV1 in human MT4 cell assessed as inhibition of virus spread in presence of 10% fetal bovine serum. The class given is functional. The note with it: Human immunodeficiency virus 1, MT4; read-out: CIC95. Put shortly:
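Spread of HIV-1 infection in MT-4 human T-lymphoid cell culture with 10% fetal bovine serum; CIC95 is the concentration inhibiting spread by ≥95%; mean of at least three independent experiments.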

For data set [2], the system named is Human immunodeficiency virus 1. Kind of data set: Antiviral activity against HIV1 in human MT4 cell assessed as inhibition of virus spread in presence of 50% normal human serum. In kind it is functional. The note with it: Human immunodeficiency virus 1, MT4; read-out: CIC95. Summed up:
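Spread of HIV-1 infection in MT-4 human T-lymphoid cell culture with 50% normal human serum; CIC95 is the concentration inhibiting spread by ≥95%; mean of at least three independent experiments.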

Data set [3] can be described thus: Protein binding in rat plasma. In kind it is ADME, cell-free. The note with it: read-out: PPB (converted). Put shortly: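 Plasma protein binding was measured by ultrafiltration after a 1 h incubation of compound in plasma at 37 °C.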
Data set [4] can be described thus: Protein binding in dog plasma. The note with it: read-out: PPB (converted). In kind it is ADME, cell-free, Canis lupus familiaris. Put shortly: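 Plasma protein binding measured by ultrafiltration after incubation at 37 °C for 1 h.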
In another data set the test system is Liver microsomes. Kind of data set: Metabolic stability in rat liver microsomes in presence of NADPH and UDPGA. The class given is ADME, Microsome. Put shortly: (§1)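 Multiple time points over 1 h: compound 1 µM with liver microsomes 1 mg/mL, in the presence of both UDPGA and NADPH; degradation followed by LC/MS/MS.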
In general terms: Liver microsomes are vesicles of endoplasmic reticulum, rich in cytochrome P450 enzymes.

The subject of another data set is Liver. Kind of data set: Metabolic stability in dog liver microsomes in presence of NADPH and UDPGA. The class given is ADME, Canis lupus familiaris, Microsome. Summed up: as §1
Data set [5] is described as follows: Oral bioavailability in rat at 3 mg/kg. In kind it is ADME, organism-based. The note with it: in vivo. Put shortly:
(§2)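 In vivo PK: iv dosing in DMSO/PEG400/H₂O mixtures, oral dosing as methylcellulose suspension. Half-life was taken after iv dosing; AUC and Cmax after po dosing.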

The nature of data set [6]: Plasma clearance in rat at 3 mg/kg, po or 3 mg/kg, iv. The class given is ADME, organism-based. Put shortly: as §2
Data set [7] is described as follows: Plasma clearance in dog at 1 mg/kg, iv or 2 mg/kg, po. In kind it is ADME, organism-based, Canis lupus familiaris. Summed up:
as §2

Data set [8] in a line: Inhibition of recombinant HIV1 integrase strand transfer activity.
Data set [9] can be described thus: Oral bioavailability in dog at 2 mg/kg. The class given is ADME, organism-based, Canis lupus familiaris. The note with it: in vivo. Put shortly:
as §2

For the next data set, the species on record is Homo sapiens. Kind of data set: Protein binding in human plasma. The note with it: read-out: PPB (converted).

The term bioavailability denotes the share of a dose that reaches the circulation, judged against a reference dose that is usually intravenous. Read a high bioavailability as much systemic uptake. Usually pIC50 stands for the IC50 on a negative log10 scale, so that one unit is a factor of ten.

Structures are written as SMILES. pIC50: −log10 of the molar value.

With `CN1CCN(S(=O)(=O)N(C)[C@H]2CCCn3c2nc(C(=O)NCc2ccc(F)cc2)c(O)c3=O)CC1`, the IC95 in [1] and in data set [2] was 6 nM in each case. The fraction unbound in [3] is 0.24; in data set [4], 0.18. Besides, the Stability in the data set with Liver microsomes was determined as 10 µL/min/mg; in the data set with Liver, 8 µL/min/mg. Besides, in data set [5], the bioavailability was 15%. Moreover, the clearance in data set [6] came to 98 mL/min/kg; in data set [7] it was 23 mL/min/kg. In addition, the negative logarithm of the IC50 (pIC50) in data set [8] was 8.15.

For the molecule `CN(C)S(=O)(=O)N(C)[C@H]1CCCn2c1nc(C(=O)NCc1ccc(F)cc1)c(O)c2=O`, the IC95 in [1] was 12 nM; in data set [2] it was 31 nM. The bioavailability in data set [5] turned out to be 49%; in data set [9], 16%. Further, the figures for the clearance in [6] and in data set [7] were 14 mL/min/kg and 3.8 mL/min/kg, respectively. Moreover, in [8], the pIC50 was 8.30. For the same molecule, the fraction unbound in the data set filed under Homo sapiens was 0.13.
